Assay results: ChEMBL document CHEMBL2163238, “Design, synthesis, and biological evaluation of N-alkylated deoxynojirimycin (DNJ) derivatives for the treatment of dengue virus infection” (J Med Chem, 2012)
pEC50: −log10 of the molar value.

Experiments:
[1] = Selectivity index, ratio of CC50 for MDBK cells to EC50 for BVDV NADL infected in MDBK cells
How it was run: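 MDBK cells infected with BVDV NADL at MOI 1, 1 h at 37 °C, washed, then compounds at 0.1–100 μM. Media harvested at 22 h, plaque-titrated on MDBK under 1% methylcellulose for 3 days, neutral red or direct count. EC50 from yield curves; MTT CC50 in uninfected MDBK; SI = CC50/EC50.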

[2] = Antiviral activity against 1 MOI BVDV NADL infected in MDBK cells assessed as reduction in viral titer after 22 hrs; format: functional, cell-based, Bovine viral diarrhea virus 1-NADL
How it was run: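 MDBK cells (2×10^5) infected 24 h after seeding with BVDV NADL at MOI 1, with 1 h adsorption at 37 °C. Washed, then compounds at 0.1–100 μM. Media harvested 22 h post-infection and plaque-titrated on MDBK under 1% methylcellulose for 3 days. Plaques counted directly or after neutral red staining. EC50 from dose–response curves, mean of 3 independent experiments.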

[3] = Cytotoxicity against BHK cells assessed as cell viability by MTT assay; format: cell-based, Mesocricetus auratus; conditions: hamster
dengue virus type 2 = test: Antiviral activity against 0.01 MOI DENV-2 NGC infected in BHK cells assessed as reduction in viral titer after 48 hrs; format: functional, organism-based
How it was run: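 BHK cells infected with DENV-2 New Guinea C at MOI 0.01 for 1 h. Inoculum removed, then compounds at 0.1–100 μM for 48 h at 37 °C. Supernatants titrated on Vero monolayers as 10-fold dilutions under 0.5% methylcellulose for 3–5 days. Foci detected by 4G2 immunostaining or crystal violet plaques. EC50 from dose–response curves, mean of 3 independent experiments.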

[4] = Selectivity index, ratio of CC50 for BHK cells to EC50 for DENV-2 NGC infected in BHK cells
How it was run: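 BHK cells infected with DENV-2 New Guinea C at MOI 0.01 for 1 h, then compounds at 0.1–100 μM for 48 h at 37 °C. Supernatant titrated on Vero cells under 0.5% methylcellulose, 3–5 days; foci by 4G2 immunostaining or crystal violet plaques. EC50 from yield curves; MTT CC50 in uninfected BHK; SI = CC50/EC50.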

[5] = Cytotoxicity against MDBK cells assessed as cell viability by MTT assay; format: cell-based, Bos taurus; conditions: cattle
[6] = Bovine viral diarrhea virus isolates and strains, MDBK, 22 h

| SMILES | Ratio CC50/EC50 [1] | pEC50 [2, 6] | CC50 [3] [µM] | pEC50 (dengue virus type 2) | Ratio CC50/EC50 [4] | CC50 [5] [µM] | pEC50 ([2]; mdbk) |
| --- | --- | --- | --- | --- | --- | --- | --- |
| OC[C@@H]1[C@@H](O)[C@H](O)[C@@H](O)CN1CCCCCCOc1ccc(C(F)(F)F)cc1 | >455 | 5.96 | 470 | 5.89 | 362 | > 500 |  |
| COc1ccc(OCCCCCCN2C[C@H](O)[C@@H](O)[C@H](O)[C@H]2CO)cc1 | >500 | 6.00 | > 500 | 5.40 | >125 | > 500 |  |
| CCCOc1ccc(CCCN2C[C@H](O)[C@@H](O)[C@H](O)[C@H]2CO)cc1 | >2500 | 6.70 | > 500 | 6.30 | >1000 | > 500 |  |
| OC[C@@H]1[C@@H](O)[C@H](O)[C@@H](O)CN1CCCCCCOc1ccccc1C(F)(F)F | >500 | 6.00 |  |  |  | > 500 |  |
| CCCCCCCCCN1C[C@H](O)[C@@H](O)[C@H](O)[C@H]1CO | 318 | 5.96 |  |  |  | 350 |  |
| OC[C@@H]1[C@@H](O)[C@H](O)[C@@H](O)CN1CCCCCCOc1ccccc1 | >556 | 6.05 | > 500 | 5.77 | >294 | > 500 |  |
| CC1CC(OCCCCCCN2C[C@H](O)[C@@H](O)[C@H](O)[C@H]2CO)CC(C)(C)C1 (stereo partly specified) | 312 | 6.10 |  |  |  | 250 |  |
| CCC1CCC(OCCCCCCN2C[C@H](O)[C@@H](O)[C@H](O)[C@H]2CO)CC1 (stereo partly specified) | >1250 | 6.40 | 475 | 6.52 | 1583 | > 500 |  |
| CCCOc1ccccc1CCCN1C[C@H](O)[C@@H](O)[C@H](O)[C@H]1CO | >625 | 6.10 | > 500 | 5.49 | >156 | > 500 |  |
| CCC1CCCCC1OCCCCCCN1C[C@H](O)[C@@H](O)[C@H](O)[C@H]1CO (stereo partly specified) | 300 | 5.82 |  |  |  | 450 |  |
| CC1CCCC(OCCCCCCN2C[C@H](O)[C@@H](O)[C@H](O)[C@H]2CO)C1C (stereo partly specified) | >417 | 5.92 |  |  |  | > 500 |  |
| CC1CCCC(OCCCCCCN2C[C@H](O)[C@@H](O)[C@H](O)[C@H]2CO)C1 (stereo partly specified) | >1667 | 6.52 |  |  |  | > 500 |  |
| Cc1ccc(C(C)(C)C)c(OCCCCCCN2C[C@H](O)[C@@H](O)[C@H](O)[C@H]2CO)c1 | 142 | 6.22 |  |  |  | 85 |  |
| OC[C@@H]1[C@@H](O)[C@H](O)[C@@H](O)CN1CCCc1ccccc1OC1CCCCC1 | >175 | 4.62 |  |  |  | 420 |  |
| Cc1ccc(C(C)C)cc1OCCCCCCN1C[C@H](O)[C@@H](O)[C@H](O)[C@H]1CO | 129 | 6.15 |  |  |  | 90 |  |
| OC[C@@H]1[C@@H](O)[C@H](O)[C@@H](O)CN1CC/C=C/CCOc1cc(F)ccc1F | >556 | 6.05 | > 500 | 5.66 | >227 |  |  |

| SMILES | Ratio CC50/EC50 [1] | pEC50 [2, 6] | CC50 [3] [µM] | pEC50 (dengue virus type 2) | Ratio CC50/EC50 [4] | CC50 [5] [µM] | pEC50 ([2]; mdbk) |
| --- | --- | --- | --- | --- | --- | --- | --- |
| CCCCC1CCC(OCCCCCCN2C[C@H](O)[C@@H](O)[C@H](O)[C@H]2CO)CC1 (stereo partly specified) | 106 | 5.74 |  |  |  | 190 |  |
| CCC(CC)OCCCCCCN1C[C@H](O)[C@@H](O)[C@H](O)[C@H]1CO | 150 | 5.52 |  |  |  | 450 |  |
| CCCC1CCCCC1OCCCCCCN1C[C@H](O)[C@@H](O)[C@H](O)[C@H]1CO (stereo partly specified) | 300 | 6.30 |  |  |  | 150 |  |
| CCCCCC#CCCN1C[C@H](O)[C@@H](O)[C@H](O)[C@H]1CO |  | < 4.00 |  |  |  | > 500 |  |
| CC(C)C(OCCCCCCN1C[C@H](O)[C@@H](O)[C@H](O)[C@H]1CO)C(C)C | >67 | 5.12 |  |  |  | > 500 |  |
| OC[C@@H]1[C@@H](O)[C@H](O)[C@@H](O)CN1CCCCCCOc1ccccc1F | >179 | 5.55 |  |  |  | > 500 |  |
| OC[C@@H]1[C@@H](O)[C@H](O)[C@@H](O)CN1CCCc1cccc(OC2CCCCC2)c1 | 111 | 5.46 |  |  |  | 390 |  |
| OC[C@@H]1[C@@H](O)[C@H](O)[C@@H](O)CN1CCCc1ccc(OC2CCCCC2)cc1 | 54 | 5.26 |  |  |  | 295 |  |
| Cc1ccc(C(C)C)c(OCCCCCCN2C[C@H](O)[C@@H](O)[C@H](O)[C@H]2CO)c1 | 103 | 6.22 |  |  |  | 62 |  |
| OC[C@@H]1[C@@H](O)[C@H](O)[C@@H](O)CN1CC/C=C\CCOc1cc(F)ccc1F | >250 | 5.70 |  | 5.07 | >59 | > 500 |  |
| OC[C@@H]1[C@@H](O)[C@H](O)[C@@H](O)CN1CCCCCCOc1cc(Cl)ccc1Cl | 213 | 5.82 |  |  |  | 320 |  |
| OC[C@@H]1[C@@H](O)[C@H](O)[C@@H](O)CN1CCCCCCOc1cccnc1 | >200 | 5.60 |  |  |  | > 500 |  |
| CC/C=C\CCCCCN1C[C@H](O)[C@@H](O)[C@H](O)[C@H]1CO | >45 | 4.96 |  |  |  | > 500 |  |
| Cc1cccc(OCCCCCCN2C[C@H](O)[C@@H](O)[C@H](O)[C@H]2CO)c1.Cl | >1250 |  |  |  |  |  | 6.40 |
| OC[C@@H]1[C@@H](O)[C@H](O)[C@@H](O)CN1CCCCCCOc1c(F)cc(F)cc1F | >100 | 5.30 |  |  |  | > 500 |  |
| OC[C@@H]1[C@@H](O)[C@H](O)[C@@H](O)CN1CCCCCCOC1CCCCC1C1CCCCC1 (stereo partly specified) | 400 | 6.30 |  |  |  | 200 |  |
